# Assay results published in ChEMBL document CHEMBL4513216, “Probing the Open Global Health Chemical Diversity Library for Multistage-Active Starting Points for Next-Generation Antimalarials” (ACS Infect Dis, 2020).
# Assay: Toxicity liver stage against HepG2, at 10uM
# Assay type: cell-based
# Set-up: test concentration 10 uM, cell line HepG2-A16-CD81EGFP
# Details: human, HepG2-A16-CD81EGFP cells; read-out: INHIBITION
# Procedure, shortened: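 Uninfected HepG2-A16-CD81EGFP cells, 3 × 10^3 per well, 1536-well, plated on prespotted compound at 10 μM final, parasite-free screening media added to match infected plates; puromycin 10 μM positive, DMSO 0.5% negative; run in parallel with 48 h PbLuc assay at 37 °C, 5% CO2; viability by CellTiter-Glo luminescence, normalized to controls.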
row,Structure (SMILES),cytotoxicity at 10 µM [%]
1,Cc1oncc1C(=O)N1CC[C@@H]2[C@@H]1CC(=O)N2Cc1cccnc1,5.44
2,Cc1ncc2c(n1)CCCC2NC(=O)c1cnn(Cc2ccccc2)c1 (stereo unspecified),-4.49
3,Cc1ccc(CN2Cc3ccnn3CC(C(=O)NCC3CC3)C2)o1 (stereo unspecified),-15.9
4,c1cc(CN2CCCN(c3ccc4cc[nH]c4n3)CC2)ccn1,-9.98
5,CC(=O)N1CCCC1c1nc(C)c2c(n1)N(Cc1ccccn1)CCC2 (stereo unspecified),0.711
6,CCN(Cc1cccs1)S(=O)(=O)N(C)C(C)C,-49
7,CC(C)Cn1cnnc1C1CCCN1C(=O)c1cc2ccccn2c1 (stereo unspecified),-0.384
8,CNC(=O)C1CCN(CC(=O)Nc2cc(C(C)C)no2)CC1,-8.01
9,Cn1c(CN2CCCCC2)cc(=O)c(O)c1CN1CCCCC1,-2.34
10,COc1cccc2c1OCC(NCCCOc1cccnc1)C2 (stereo unspecified),1.52
11,O=C(C[C@@H]1COC[C@H]2CN(C(=O)c3cccnc3)C[C@@H]12)N1CCOCC1,-105
12,CC(C)N1CCC2(CCCN(Cc3ccc(F)cc3)C2=O)C1 (stereo unspecified),-28.7
13,CN1CCCC1c1ccnc(-c2ccccc2)n1 (stereo unspecified),2.77
14,Cc1noc(Cl)c1CCC(=O)N1CCN(CC(C)(C)O)CC1,1.61
15,Cc1ccc2c(c1)C1(CCNCC1)CC2NCCO (stereo unspecified),-105
16,c1ccc(CN2C[C@@H]3CCCO[C@@H]3[C@H](Nc3ccccn3)C2)nc1,-7.39
17,C1CCN(c2nc(N3CCOCC3)nc3[nH]nnc23)CC1,8.95
18,Cc1nn(C)c(C)c1C1COCCN1C(=O)CCc1ccccc1 (stereo unspecified),-0.284
19,COc1cc(NC(=O)NCc2cc(C)oc2C)cc(OC)c1,5.24
20,CCOc1ccc(CC(CNC(=O)c2ccoc2)C(N)=O)cc1 (stereo unspecified),5.37
21,Cc1nc(C)c(CC(=O)Nc2nnc(C)s2)c(=O)[nH]1,-2.17
22,COCCN1CCC(NCc2c(C(C)C)nn(C)c2N(C)C)CC1,11.6
23,COc1ccc(CCN2C(=O)O[C@@H]3CN(C4CCSCC4)C[C@@H]32)cc1,1.6

row,Structure (SMILES),cytotoxicity at 10 µM [%]
1,CCc1ncnc2c1CCN(C(=O)Cc1ccccn1)CC2,-8.75
2,CC(C)c1nnc2n1CCN(C(=O)c1cn(-c3ccccc3)nn1)C2,-144
3,COCCN(Cc1ccccc1)Cc1nc(-c2ccsc2)no1,5.6
4,CCn1nc(C)c(CCn2ccnc2-c2cc3n(n2)CCNC3)c1C,5.15
5,Cc1ccc(N2CCCC(N3CCC(CO)CC3)C2=O)cc1 (stereo unspecified),0.473
6,CC(Nc1ncnc2c1CCNC2)c1ccc(C(C)(C)C)cc1 (stereo unspecified),28
7,C=C(C)COc1cccc(CNC(CC(C)C)c2ncnn2C)c1 (stereo unspecified),1.16
8,COc1ccc(C2CNCCN2C(=O)c2cccc3cccnc23)cc1 (stereo unspecified),-4.48
9,O=C(NCc1cccnc1)Nc1ccn(CC(F)F)n1,1.68
10,O=C(NC1CC1)C1[C@H]2CN(Cc3ccc(-c4cc[nH]n4)s3)C[C@@H]12 (stereo partly specified),6.27
11,COC(=O)c1ccc(CNCc2cn(C)nc2C)cc1,-8.55
12,Cc1ccc(NS(=O)(=O)c2cnn(-c3ccccc3)c2)c(C(=O)O)c1,-3.11
13,Fc1ccc(CN2CCC(F)(F)C3(CCN(c4cnccn4)C3)C2)cc1 (stereo unspecified),8.62
14,Cc1nc(CSCCC(=O)NCc2cccnc2N(C)C)cs1,-9.19
15,CC(C)n1ncc2c1NC(=O)CC21C(=O)Nc2c(Br)cc(Cl)cc21 (stereo unspecified),5.99
16,O=C([C@H]1CCCO1)N1CCOC2(CCCN(c3ncccc3F)C2)C1 (stereo partly specified),1.73
17,O=C(c1coc(-c2ccccc2)n1)N1CCCC1,5.47
18,CC(C)c1nc(CN2CCCCC2)cs1,20.2
19,CCc1nc2ccccc2c(=O)n1CC1(O)CCNCC1,-15.3
20,CS(=O)(=O)c1cnc(N2CCCC2)nc1C1CCN(C(=O)C2CC2)CC1,1.45
21,CC(Nc1nccc(CCC(F)(F)F)n1)c1nc(-c2ccccn2)no1 (stereo unspecified),-6.43
22,CN(C)C(=O)C1(C)CN(Cc2cn(C)c3ccc(F)cc23)CCO1 (stereo unspecified),4.57
23,CCN1CCc2nc(N3CCOCC3)nc(NC(C)C)c2C1,-112

row,Structure (SMILES),cytotoxicity at 10 µM [%]
1,Cc1ccc(SCC2CNc3nc4ccccc4c(=O)n32)c(C)c1 (stereo unspecified),6.76
2,CCNC(=O)[C@@H]1C[C@H](N)CN1c1cc(CC)nc(N(C)C)n1,-3.08
3,CC(C)c1nc(CN2CCCN(Cc3nccn3C)CC2)no1,1.13
4,O=C(CN1C(=O)CCC1=O)NCc1nn(C2CCCC2)c2c1CCCC2,1.97
5,O=C(NCC1OCCc2cn(CC3CCOCC3)nc21)c1ccsc1 (stereo unspecified),4.84
6,COCCN1CCC(CNC(=O)C2(c3cc(C)cc(C)c3)CCC2)C1 (stereo unspecified),-7.4
7,CC(C)CCc1noc(CN2CCCC(CNS(N)(=O)=O)C2)n1 (stereo unspecified),2.48
8,O=C(CCNCc1cc(O)c2cc(F)ccc2n1)N1CCCC1,-49.3
9,COCCc1noc(Cn2ccc3ncccc3c2=O)n1,-2.59
10,Cc1cc(C(=O)NCC(O)CN2CCCC2=O)ccc1F (stereo unspecified),5.24
11,CC(CN1CCOCC1)NC1CCN(Cc2cccc(O)c2)CC1 (stereo unspecified),-0.683
12,CNC(=O)CNC1CC2(CCN(c3ncccn3)CC2)c2ccccc21 (stereo unspecified),4.68
13,COc1ccc(-c2cc(C3CCNCC3)ccn2)cc1,0.288
14,CC(C)NC(=O)N1CCC(c2nnc3n2CCNC3)CC1,10.4
15,COc1ccc(C)cc1C(C)NS(=O)(=O)c1ccc2c(c1)CCC(=O)N2 (stereo unspecified),-33
16,NC(=O)N1CCCC(C(=O)NCCOc2ccc(F)c(F)c2)C1 (stereo unspecified),2.94
17,COc1cc(CNCc2c(C(C)C)nn(C)c2N(C)C)ccn1,0.504
18,CCCc1cc(C(=O)N(Cc2cccnc2)C[C@@H]2CCC(=O)N2)no1,6.82
19,CN(Cc1ccccc1CN1CCCC1)C(=O)c1c[nH]c(=O)[nH]1,-3.99
20,O=C(c1nc(=O)[nH][nH]1)N1CCC2(CCCCC2)C1,11.4
21,O=C(CN1CCOc2ccc(Cl)cc21)NCCCn1ccnc1,-7.49
22,CC(C)c1nc(CN2CCN(C(=O)CN3CCOCC3)CC2)no1,-7.8
23,Cc1nc(C)c(CCN2CCC(Oc3ccccc3F)CC2)s1,42.9

row,Structure (SMILES),cytotoxicity at 10 µM [%]
1,NC(=O)Cn1cnc2nc3n(c2c1=O)CCC3,2.96
2,CC(CCCC(C)(C)O)Nc1ccc(-c2nccn2C)nn1 (stereo unspecified),3.96
3,CN(C(=O)Cn1nc(-c2ccc(F)cc2)oc1=O)C1CCS(=O)(=O)C1 (stereo unspecified),10.7
4,CN1CCC(CCc2ccnc(Nc3cnccn3)c2)CC1,-12.6
5,O=C(c1ccc(Cl)cn1)N1CCC(COCc2ccccc2)C1 (stereo unspecified),5.88
6,Cc1cnn(CC2CCCN2c2ncnc3sccc23)c1 (stereo unspecified),44.4
7,CC(C)c1nc(C(=O)N2CCOCC2CC(=O)c2ccco2)cs1 (stereo unspecified),-7.58
8,CC1CCCCN1Cc1ccc(-c2ccccc2C(=O)O)cc1 (stereo unspecified),6.74
9,Cn1cnc(S(=O)(=O)NCCCN2CCCCCC2)c1Cl,-9.53
10,Cc1cnn(CCNCc2cc(C)no2)c1,8.77
11,Cc1ccn(-c2ccccc2NCc2scnc2C)n1,7.28
12,CNc1nc(C2CCCN2C(C)=O)nc2c1CCN(CC1CC1)C2 (stereo unspecified),-0.361
13,CN(C)c1ncnc2c1CCN(c1ccccc1)CC2,13.4
14,CC(C)N(C)C[C@H]1OC[C@@H]2CCN(Cc3cccc(C#N)c3)C[C@@H]21,9.28
15,O=C(NCCCn1ccnc1)Nc1ccn(CCc2ccccn2)n1,-0.386
16,CCc1cc(NCCCOC2CCN(C)CC2)ncn1,-8.34
17,CC(C)Nc1nc2c(cc1C(=O)O)CCN(Cc1ccsc1)CC2,0.676
18,CN(C)CCO[C@H]1C[C@@H](O)C12CCN(c1nccc3ccccc13)CC2,2.2
19,OC(CN1CCN(c2ncccn2)CC1)c1cccc(F)c1 (stereo unspecified),2.4
20,CCOc1ccc(CN2CCN(C(=O)c3ccc(C)n3C)CC2)cc1,19.2
21,c1ccc(CN2CC[C@@H]3O[C@@H](COCCN4CCCC4)CC[C@@H]32)nc1,-80.6
22,COc1ccc(F)cc1C(C(=O)O)N1CCSCC1 (stereo unspecified),-4.2
23,CC1(C)Oc2ccc(NC(=O)c3ccc(=O)[nH]n3)cc2O1,10.1

row,Structure (SMILES),cytotoxicity at 10 µM [%]
1,CC1(C)CC(N(Cc2cccnc2)Cc2cccc(F)c2)CC(C)(C)N1,-6.41
2,CNCC(=O)N1CCCC1c1n[nH]cc1-c1ccccc1F (stereo unspecified),-0.136
3,Cc1c(Cn2ccnc2-c2cc(CN(C)C)cs2)cnn1C,-0.309
4,CN1CCN(Cc2cn3c(n2)CN(C(=O)c2cccn2C)CC3)CC1,2.89
5,CN(Cc1ccco1)[C@@H]1CN(Cc2ccco2)[C@@H]2CCCO[C@H]12,1.41
6,CCS(=O)(=O)N1CCC2(CC1)CN(c1ccsc1)C(=O)CO2,-73.7
7,COCCN1CCn2c(nc3cc(C(=O)NC(C)C)ccc32)C1,2.38
8,CC(NC(=O)CN1C=Nc2ccccc2S1(=O)=O)C1CC1 (stereo unspecified),4.53
9,FC(F)(F)c1ccc2nc([C@H]3CCN(C4CCCCC4)C3)[nH]c2c1,-0.668
10,Cc1cc(-c2cnc(N3CCNC(=O)C3)nc2-c2sccc2C)on1,-12
11,O=C(c1cscn1)N1CC[C@@H]2[C@@H]1CCN2c1ccccn1,5.95
12,COCC(=O)N1CCN(C)C(=O)C(Cc2ccc(-c3cccs3)cc2)C1 (stereo unspecified),1.74
13,N#CC1(c2ccccc2)CCN(C(=O)C2CCCN(C(N)=O)C2)CC1 (stereo unspecified),-22.2
14,CC(C)C[C@H](NC(=O)N1CCC(Cc2ccccc2)CC1)C(=O)O,-4.13
15,CCC(=O)c1ccc(OCC(=O)NC(C)c2nnn[nH]2)cc1 (stereo unspecified),-1.62
16,Cc1ccc(N(CC(=O)N2CCCCC2)C(=O)C2COCCO2)cc1 (stereo unspecified),13.6
17,Cc1cc(C(=O)Nc2cnn(CC(F)(F)F)c2)nc(N(C)C)n1,-2.89
18,O=C1N(Cc2cccc(F)c2)CCC12CCCNC2 (stereo unspecified),-5.19
19,Cc1c(C)n(-c2ccccn2)c2nc3c(c(N)c12)CCCC3,7.18
